T/C data for four compounds are collected here from ChEMBL document CHEMBL1121866, “Synthesis of 5'-thymidinyl bis(1-aziridinyl)phosphinates as antineoplastic agents” (1981).

What all share (type): functional
Assay [1] has as its system Mus musculus. In words: Compound was evaluated for antitumor activity against L1210 leukemia in mice by NCI screener test at a dose of 50 mg/kg. The gist of the method:
(§1)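 Tested in mice bearing L1210 or P-388 leukemia in the National Cancer Institute screening program under NCI standard assay protocols. Read-out is survival as % T/C, treated versus control, at each dose level.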

For assay [2], the system named is Mus musculus. In words: Compound was evaluated for antitumor activity against L1210 leukemia in mice by NCI screener test at a dose of 100 mg/kg. The gist of the method:
as §1

The test system of assay [3] is Mus musculus. In words: Compound was evaluated for antitumor activity against L1210 leukemia in mice by NCI screener test at a dose of 200 mg/kg. The method in brief:
as §1

Assay [4] has as its system Mus musculus. In words: Compound was evaluated for antitumor activity against P-388 leukemia in mice by NCI screener test at a dose of 100 mg/kg. The gist of the method: as §1
Assay [5] relates to Mus musculus. In words: Compound was evaluated for antitumor activity against P-388 leukemia in mice by NCI screener test at a dose of 200 mg/kg. The gist of the method:
as §1

Assay [6] relates to Mus musculus. In words: Compound was evaluated for antitumor activity against L1210 leukemia in mice by W screener test at a dose of 250 mg/kg.
For assay [7], the system named is Mus musculus. In words: Compound was evaluated for antitumor activity against P-388 leukemia in mice by NCI screener test at a dose of 25 mg/kg. The gist of the method:
as §1

The subject of assay [8] is Mus musculus. In words: Compound was evaluated for antitumor activity against L1210 leukemia in mice by W screener test at a dose of 500 mg/kg. The method in brief:
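L1210 leukemia in mice, run at Virginia Commonwealth University by G. L. Wampler at higher dose levels, following NCI standard assay guidelines. Activity is reported as survival % T/C.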

Assay [9] relates to Mus musculus. In words: Compound was evaluated for antitumor activity against P-388 leukemia in mice by NCI screener test at a dose of 50 mg/kg. The gist of the method: as §1

By T/C is commonly meant the ratio of treated to control. Consider `Cc1cn([C@H]2C[C@H](O)[C@@H](CO[P+]([O-])(N3CC3(C)C)N3CC3(C)C)O2)c(=O)[nH]c1=O` (stereo partly drawn), for which the T/C in assay [1] was determined as 94%; in assay [2] it was 105%; in assay [3] it was 124%.

Take `Cc1cn([C@H]2C[C@H](O)[C@@H](CO[P+]([O-])(N3CC3)N3CC3)O2)c(=O)[nH]c1=O`: the values for the T/C in [1], in [2] and in assay [3] were 107%, 100% and 94%, respectively.

Turning to `CC(=O)O[C@H]1C[C@H](n2cc(C)c(=O)[nH]c2=O)O[C@@H]1CO[P+]([O-])(N1CC1)N1CC1`, the T/C in assay [4] was 124%; in assay [5], 142%; in [6], 111%; in assay [7] it was 104%; in assay [1], 107%; in [8], 111%. Also, the T/C in [3] and in assay [9] was 112% in each case.

Turning to `CC(=O)O[C@H]1C[C@H](n2cc(C)c(=O)[nH]c2=O)O[C@@H]1CO[P+]([O-])(N1CC1(C)C)N1CC1(C)C` (stereo partly drawn), the T/C in [4] stood at 141%; in assay [5], 154%; in assay [6], 125%; in [7] it was 110%; in assay [1], 110%; in assay [2], 112%. Further, the T/C in assay [8] is given as 137%; in assay [3], 123%; in assay [9], 138%.
